The results in this text go back to ChEMBL document CHEMBL4706701, “Synthesis and biological activity of selenopsammaplin A and its analogues as antitumor agents with DOT1L inhibitory activity” (Bioorg Med Chem, 2021).

The test system of data set [1] is SNU-638. The data set is described as follows: Cytotoxicity against human SNU-638 cells assessed as reduction in cell viability by SRB assay. The class given is functional, cell-based. The procedure, abridged:
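Cells seeded in 96-well plates and exposed to compounds for the stated times. Zero-day controls were incubated 30 min. Cells were fixed and stained with 0.4% SRB in 1% acetic acid, and bound dye was dissolved in 10 mM Tris (pH 10.0). A515 was read, and IC50 was calculated by non-linear regression.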
A general note: In SRB staining, fixed cells bind dye roughly in proportion to their protein.

Data set [2] in a line: Selectivity ratio of IC50 for human MCF-10A cells to IC50 for human A549 cells. The settings on record: MCF-10A cells versus A549 cells, read-out: Ratio IC50. The class given is toxicity.
A short description of data set [3]: Selectivity ratio of IC50 for human MCF-10A cells to IC50 for human MDA-MB-231 cells. The conditions noted are these: MCF-10A cells versus MDA-MB-231 cells, read-out: Ratio IC50. The class given is toxicity.
Data set [4] in a line: Selectivity ratio of IC50 for human MCF-10A cells to IC50 for human SK-HEP1 cells. Summed up: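 Cytotoxicity by SRB assay: cells seeded in 96-well plates and treated with compounds; fixed, stained with 0.4% SRB in 1% acetic acid, dye dissolved in 10 mM Tris (pH 10.0), absorbance read at 515 nm. IC50 by non-linear regression, means of at least three experiments; ratio of MCF10A IC50 to cancer-line IC50.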

The target of data set [5] is Histone-lysine N-methyltransferase, H3 lysine-79 specific (Homo sapiens) (UniProt Q8TEK3). The data set is described as follows: Inhibition of DOT1L in human MDA-MB-231 cells assessed as effect on histone H3 methylation at 50 to 200 nM by Western blot analysis. The settings on record: dose 50-200 nM. The data set is classed as cell-based. Summed up: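 MDA-MB-231 cell lysates in 2× SDS buffer, protein by BCA; 5–20 μg on 8–15% SDS-PAGE, transferred to PVDF, BSA-blocked and probed with antibodies to H3K4me2, H3K27me2, H3K36me2, H3K79me2 and total histone H3; ECL detection. Mean ± SD (n = 3), three separate experiments.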
(A western blot detects proteins with antibodies after separation by electrophoresis.)

Data set [6] has as its system MDA-MB-231. In words: Antiinvasive activity in human MDA-MB-231 cells assessed as reduction in cell invasion through matrigel-coated chamber after 24 hrs by diff-quik staining based microscopic analysis. The class given is functional. The conditions noted are these: dose 50-400 nM. Summed up:
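MDA-MB-231 cells pretreated with compound (50–400 nM) for 24 h, harvested into serum-free medium and plated at 0.5–1 × 10⁶ cells/chamber on transwell inserts (8 μm pores) coated with type I collagen and 1:20 Matrigel/PBS; 30% FBS medium as chemoattractant below. After 24 h, invaded cells fixed, Diff-Quik stained, counted in 5 random fields at 200×; three separate experiments.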

Data set [7] relates to MDA-MB-231. In words: Down regulation of CDH2 mRNA expression in human MDA-MB-231 cells at 50 to 200 nM measured after 24 hrs by RT-PCR analysis. The settings on record: dose 50-200 nM. The data set is classed as functional, cell-based.
Data set [8] has as its system MDA-MB-231. In words: Up regulation of CDH1 expression in human MDA-MB-231 cells at 50 to 200 nM measured after 48 hrs by Western blot analysis. The class given is functional, cell-based. The settings on record: dose 50-200 nM. The procedure, abridged: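 MDA-MB-231 cells exposed to compound for 48 h; lysates in 2× SDS sample buffer with orthovanadate and NaF, protein by BCA. 5–20 μg resolved on 8–15% SDS-PAGE, PVDF, BSA block, probed for E-cadherin, N-cadherin, ZEB1, vimentin; ECL detection, β-actin internal control, band densitometry. Mean ± SD (n = 3), three experiments.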

The test system of data set [9] is MDA-MB-231. The data set is described as follows: Antitumor activity against human MDA-MB-231 cells xenografted in BALB/c nu mouse assessed as reduction in tumor weight at 5 to 15 mg/kg, ip administered thrice per week for 38 days measured 1 week post last dose. The data set is classed as functional, organism-based. The settings on record: dose 5-15 mg/kg, time 45.0 day. Summed up: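 Female BALB/c-nu mice (5–6 wk) given 1 × 10⁷ luciferase-expressing MDA-MB-231 cells in 50:50 DMEM/Matrigel into the fourth fat pad; randomized after 10 days (six per group). Dosed ip in EtOH/Cremophor/saline (5:5:90) three times weekly for 38 days. Tumor L, W, H measured by caliper, volume = LWH/2; body weight weekly; tumors excised and weighed at termination.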
(A xenograft is tissue or cells of one species grown in another, often human tumour cells in immunodeficient mice.)

Data set [10] is described as follows: Toxicity in human MDA-MB-231 cells xenografted BALB/c nu mouse assessed as change in body weight at 5 to 15 mg/kg, ip administered thrice per week for 38 days measured once per week during compound dosing. The data set is classed as organism-based. The settings on record: in vivo, 912 h, dose 5-15 mg/kg, time 38 day. Summed up:
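Female BALB/c-nu mice, 5–6 weeks old, received 1 × 10⁷ luciferase-expressing MDA-MB-231 cells in 50:50 DMEM/Matrigel into the fourth fat pad. At day 10, mice were randomized into groups of six. Dosing was i.p. three times weekly for 38 days, in vehicle EtOH/Cremophor/saline 5:5:90. Body weight was recorded weekly, and toxicity was judged by lethality and weight loss.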

Data set [11] relates to MDA-MB-231. In words: Antimetastatic activity against human MDA-MB-231 cells xenografted in BALB/c nu mouse assessed as reduction in luciferase signal in tumor site at 5 to 15 mg/kg, ip administered thrice per week for 38 days measured 1 week post last dose by luciferase based imaging analysis. The class given is functional, organism-based. The conditions noted are these: dose 5-15 mg/kg, time 45.0 day. Summed up:
(§1)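 Orthotopic luciferase-expressing MDA-MB-231 model in female BALB/c-nu mice, ip dosing in EtOH/Cremophor/saline (5:5:90) three times weekly for 38 days. One week later anesthetized mice imaged by IVIS 15 min after D-luciferin (150 mg/kg in PBS); lungs and other organs then excised and imaged ex vivo.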

In data set [12] the test system is MDA-MB-231. The data set is described as follows: Antimetastatic activity against human MDA-MB-231 cells xenografted in BALB/c nu mouse assessed as reduction in luciferase signal in lung tissue at 5 to 15 mg/kg, ip administered thrice per week for 38 days measured 1 week post last dose by luciferase based imaging analysis. The data set is classed as functional, organism-based. The settings on record: dose 5-15 mg/kg, time 45.0 day. The procedure, abridged:
as §1

Data set [13] has as its system MDA-MB-231. The data set is described as follows: Antimetastatic activity against human MDA-MB-231 cells xenografted in ip dosed BALB/c nu mouse assessed as down regulation of vimentin expression in tumor tissue administered thrice per week for 38 days measured 1 week post last dose by Western blot analysis. The settings on record: dose 5-15 mg/kg, time 45.0 day. The class given is functional, organism-based. Summed up: (§2)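 Frozen tumor portions from the orthotopic MDA-MB-231 nude mouse study homogenized in complete lysis buffer; protein by Bradford assay. Western blotting for H3K79me2, E-cadherin and vimentin, β-actin internal control, band intensities semi-quantified; three separate experiments.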

The test system of data set [14] is MDA-MB-231. In words: Antimetastatic activity against human MDA-MB-231 cells xenografted in ip dosed BALB/c nu mouse assessed as up regulation of E-cadherin expression in tumor tissue administered thrice per week for 38 days measured 1 week post last dose by Western blot analysis. The data set is classed as functional, organism-based. The conditions noted are these: dose 5-15 mg/kg, time 45.0 day. Summed up: as §2

For data set [15], the system named is MDA-MB-231. The data set is described as follows: Antitumor activity against human MDA-MB-231 cells xenografted in BALB/c nu mouse assessed as down regulation of Ki67 expression in tumor tissue at 5 to 15 mg/kg, ip administered thrice per week for 38 days measured 1 week post last dose by H and E staining based immunohistochemical analysis. The data set is classed as functional, organism-based. The conditions noted are these: dose 5-15 mg/kg, time 45.0 day. The procedure, abridged:
(§3)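 Tumors and lungs from orthotopic MDA-MB-231/Luc nude mice (ip dosing three times weekly, 38 days) fixed in 4% PFA, paraffin-embedded, sectioned, antigen-retrieved. Lungs H&E-stained for metastatic cells; tumor sections immunostained for Ki67, H3K79me2, E-cadherin, vimentin with HRP detection, hematoxylin counterstain, imaged at 200×.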

Data set [16] deals with MDA-MB-231. The data set is described as follows: Antimetastatic activity against human MDA-MB-231 cells xenografted in BALB/c nu mouse assessed as up regulation of E-cadherin expression in tumor tissue at 5 to 15 mg/kg, ip administered thrice per week for 38 days measured 1 week post last dose by H and E staining based immunohistochemical analysis. The class given is functional, organism-based. The settings on record: dose 5-15 mg/kg, time 45.0 day. Summed up: as §3

Structures are written as SMILES. Activity calls are given as the source filed them. The calls are words filed in the database; no cut-off is given here.

Histone-lysine N-methyltransferase, H3 lysine-79 specific (Homo sapiens), sequence (Q8TEK3 whole entry, looked up): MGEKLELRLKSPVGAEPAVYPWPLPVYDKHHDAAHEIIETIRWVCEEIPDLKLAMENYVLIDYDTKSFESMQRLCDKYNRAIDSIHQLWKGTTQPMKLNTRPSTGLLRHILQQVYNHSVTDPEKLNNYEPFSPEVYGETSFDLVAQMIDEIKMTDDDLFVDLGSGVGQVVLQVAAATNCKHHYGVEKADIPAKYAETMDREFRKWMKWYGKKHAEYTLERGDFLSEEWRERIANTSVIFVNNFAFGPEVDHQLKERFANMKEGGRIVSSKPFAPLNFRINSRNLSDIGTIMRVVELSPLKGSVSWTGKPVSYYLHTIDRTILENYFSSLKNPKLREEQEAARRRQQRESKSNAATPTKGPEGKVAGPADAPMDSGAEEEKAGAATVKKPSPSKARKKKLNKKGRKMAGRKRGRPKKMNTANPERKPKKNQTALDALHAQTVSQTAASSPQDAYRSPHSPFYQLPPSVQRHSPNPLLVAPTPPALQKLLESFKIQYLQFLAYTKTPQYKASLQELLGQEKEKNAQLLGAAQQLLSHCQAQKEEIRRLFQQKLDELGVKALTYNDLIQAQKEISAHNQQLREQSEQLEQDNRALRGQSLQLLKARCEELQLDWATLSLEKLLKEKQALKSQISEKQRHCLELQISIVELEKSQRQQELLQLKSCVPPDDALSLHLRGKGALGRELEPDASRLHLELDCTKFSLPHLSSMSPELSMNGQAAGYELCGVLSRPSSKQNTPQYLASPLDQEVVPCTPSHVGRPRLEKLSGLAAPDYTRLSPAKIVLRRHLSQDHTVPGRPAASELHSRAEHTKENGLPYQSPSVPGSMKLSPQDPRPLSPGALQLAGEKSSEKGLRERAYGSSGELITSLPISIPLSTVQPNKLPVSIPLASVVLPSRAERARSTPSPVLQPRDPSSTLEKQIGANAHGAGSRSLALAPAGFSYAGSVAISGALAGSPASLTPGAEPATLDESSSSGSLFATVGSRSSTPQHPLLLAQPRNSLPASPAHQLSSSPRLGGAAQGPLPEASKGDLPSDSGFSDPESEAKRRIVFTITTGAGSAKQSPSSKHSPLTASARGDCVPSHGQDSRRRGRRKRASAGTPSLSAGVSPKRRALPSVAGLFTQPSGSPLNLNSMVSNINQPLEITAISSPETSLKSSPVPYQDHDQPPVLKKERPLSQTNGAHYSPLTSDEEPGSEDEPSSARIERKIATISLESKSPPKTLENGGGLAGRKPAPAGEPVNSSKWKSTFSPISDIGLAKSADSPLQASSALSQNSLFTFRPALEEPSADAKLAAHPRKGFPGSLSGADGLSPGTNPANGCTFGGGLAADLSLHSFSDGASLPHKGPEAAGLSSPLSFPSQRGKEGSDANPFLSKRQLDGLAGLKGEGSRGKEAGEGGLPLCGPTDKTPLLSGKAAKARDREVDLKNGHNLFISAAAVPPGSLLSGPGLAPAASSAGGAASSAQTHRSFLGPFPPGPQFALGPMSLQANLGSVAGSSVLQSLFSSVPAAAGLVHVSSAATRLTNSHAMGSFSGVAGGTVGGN

For `O=C(NCC[Se][Se]CCNC(=O)/C(Cc1ccccc1)=N/O)/C(Cc1ccccc1)=N/O`, the IC50 in [1] was found to be 50 nM. Also, the selectivity ratio in data set [2] and in [3] was > 100 each time. The “Ratio IC50” value in [4] is recorded as >100. In addition, in data set [5], the inhibition result is “Active”. Moreover, the Activity entry in [6] is “Dose-dependent effect”; in data set [10], “Non-Toxic”; in data set [13], “Dose-dependent effect”; in data set [14] it was “Dose-dependent effect”. The result in data set [7], in data set [8], in data set [9], in data set [11], in data set [12] and in data set [15] was Active. The outcome in data set [16] was Active.

In general, IC50 refers to the concentration that inhibits the measured activity by half.
